Laboratory results taken from the RNAGym collection of RNA variant scans (doi:10.1126/science.aae0568).
Variants at the floor of the assay were thinned out.

B1: tRNA (parent)
chain: GUUCCGUUGGCGUAAUGGUAACGCGUCUCCCUCCUAAGGAGAAGACUGCGGGUUCGAGUCCCGUACGGAACG

Variants of: B1
Assay: yeast fitness relative to wild type (ratio to wild type); higher = fitter; tRNA-Arg(CCU), competitive growth, 37 C, YPD
How it was run: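 Genotype frequency changes were the basis for Darwinian fitness relative to wild type. The frequencies came from 100-nucleotide paired-end sequencing of gene amplicons from the start population and each end population of pooled yeast strains with tRNA-Arg(CCU) gene variants at the native locus. Competition ran in YPD at 37°C for 24 hours in six replicates, genotypes needed ≥ 100 starting reads, and estimates < 0.5 were set to 0.5.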

First: C4U C29A G52C C55A C61A G68U
Second: C4U C29G
The yeast fitness of the first is lower: at most 0.5 for the first, 0.608 for the second.

First: C4U C29G A37C C46G
Second: C4U C29G G38C
The yeast fitness of the first is lower: at most 0.5 for the first, 0.621 for the second.

Compared with C4U C29U, C4U C29U A36U A65U is lower in yeast fitness: 1 for the first, 0.557 for the second.

Compared with C4U C29U A43U, C4U C29U C30G is lower in yeast fitness: 0.756 for the first, at most 0.5 for the second.

C4U C29U C31U U59C and C4U C29U C62U U64C A65U cannot be ordered by yeast fitness: at most 0.5 for the first, at most 0.5 for the second.

Compared with C4U C29U G39C, C4U C29U G50A G63A is lower in yeast fitness: 0.536 for the first, at most 0.5 for the second.

Compared with C4U C30A A36G, C4U C30A A42C is lower in yeast fitness: 0.839 for the first, 0.582 for the second.

Compared with C4U C30A A42U, C4U C30A A45U is higher in yeast fitness: 0.529 for the first, 0.77 for the second.

Compared with C4U C30A A57G, C4U C30A A65G G67C is lower in yeast fitness: 0.806 for the first, at most 0.5 for the second.

Going from C4U C30A A70G to C4U C30A A70U, the yeast fitness rises from 0.769 to 0.799.

Compared with C4U C30A C46G C49U, C4U C30A C49U is higher in yeast fitness: 0.57 for the first, 0.825 for the second.

Going from C4U C30A C55G to C4U C30A C60G, the yeast fitness rises from 0.549 to 0.6.

Compared with C4U C30A G38C C61A, C4U C30A G39C is higher in yeast fitness: at most 0.5 for the first, 0.598 for the second.

First: C4U C30A G67C
Second: C4U C30A U35C
The yeast fitness of the first is lower: 0.731 for the first, 0.77 for the second.

Going from C4U C30A U53C A70G to C4U C30A U54C, the yeast fitness rises from at most 0.5 to 0.739.

Going from C4U C30A U64C to C4U C30G, the yeast fitness falls from 0.92 to 0.801.

Going from C4U C30G A36U to C4U C30G A36U A70C, the yeast fitness falls from 0.563 to at most 0.5.

C4U C30G C46U G52A A65C and C4U C30G G51C G56U A65G cannot be ordered by yeast fitness: at most 0.5 for the first, at most 0.5 for the second.

Going from C4U C30U to C4U C30U A69U, the yeast fitness falls from 0.931 to 0.736.

First: C4U C30U C31G C62U
Second: C4U C30U C62A
The yeast fitness of the first is higher: 0.766 for the first, at most 0.5 for the second.

C4U C30U G38A G68C and C4U C30U G48C G68C cannot be ordered by yeast fitness: at most 0.5 for the first, at most 0.5 for the second.

First: C4U C30U U53G G56C C62G
Second: C4U C31A
The yeast fitness of the first is lower: at most 0.5 for the first, 0.827 for the second.

Going from C4U C31A A36G G44C to C4U C31A A37C G48A G58C, the yeast fitness falls from 0.59 to at most 0.5.

Going from C4U C31G to C4U C31G A37G, the yeast fitness falls from 0.868 to 0.526.

C4U C31G A42C C66U and C4U C31G A65U G67C cannot be ordered by yeast fitness: at most 0.5 for the first, at most 0.5 for the second.

C4U C31G C34G A43U G68C A69G and C4U C31G C55U G68C cannot be ordered by yeast fitness: at most 0.5 for the first, at most 0.5 for the second.

C4U C31G G38A C61A G63A and C4U C31U A37C C66U A69U cannot be ordered by yeast fitness: at most 0.5 for the first, at most 0.5 for the second.

Going from C4U C31U A37U to C4U C31U A43G C61A G63A A65U C66G, the yeast fitness falls from 0.617 to 0.575.

Compared with C4U C31U A45C C46U, C4U C31U A69C is lower in yeast fitness: 1.01 for the first, 0.669 for the second.

C4U C31U C55G A70C and C4U C31U C61U G68C cannot be ordered by yeast fitness: at most 0.5 for the first, at most 0.5 for the second.

Compared with C4U C31U G52C C61A, C4U C31U G67C is higher in yeast fitness: at most 0.5 for the first, 0.598 for the second.

Compared with C4U C33A, C4U C33A C49U U54G is lower in yeast fitness: 0.724 for the first, at most 0.5 for the second.

Going from C4U C33A C61U to C4U C33A G41C C60U A65U A69U, the yeast fitness falls from 0.597 to at most 0.5.

C4U C33A G68A and C4U C33A U54G cannot be ordered by yeast fitness: at most 0.5 for the first, at most 0.5 for the second.

Compared with C4U C33G A36G G67A G68C, C4U C33G C34G G51C U54C is lower in yeast fitness: 0.604 for the first, 0.561 for the second.

Compared with C4U C33G C60G, C4U C33G U47G is higher in yeast fitness: at most 0.5 for the first, 0.591 for the second.

First: C4U C34A
Second: C4U C34A C62U
The yeast fitness of the first is higher: 0.846 for the first, 0.566 for the second.

C4U C34A G56A C60G and C4U C34G C49G G68C cannot be ordered by yeast fitness: at most 0.5 for the first, at most 0.5 for the second.

Going from C4U C34G C66A to C4U C34G G52A A69C, the yeast fitness falls from 0.562 to at most 0.5.

C4U C34G G63C A69C and C4U C34U G68C cannot be ordered by yeast fitness: at most 0.5 for the first, at most 0.5 for the second.

Going from C4U C34U U59A to C4U C46A, the yeast fitness rises from at most 0.5 to 0.841.

Work on C4U C46A G50A C61U C62U yielded a yeast fitness of 1.09.
